ChEMBL document CHEMBL2169742, “Design, synthesis, and biological evaluation of novel transrepression-selective liver X receptor (LXR) ligands with 5,11-dihydro-5-methyl-11-methylene-6H-dibenz[b,e]azepin-6-one skeleton” (J Med Chem, 2012)
The source made the active and inactive calls. No cut-off for these calls is given here.

Columns and labels:
[1] = Induction of LPS-induced IL-6 production in LXRalpha,LXRbeta-deficient C57BL/6J mouse peritoneal macrophages at 3 uM incubated for 6 hrs prior to LPS-induction measured after 18 hrs by ELISA; assay type: cell-based; conditions: peritoneal macrophage cell
Summary of the method: (§1)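 Thioglycollate-elicited peritoneal macrophages came from 8–10-week LXRα/β-null mice on C57BL/6J background, harvested 4 days post-injection. They were adhered, rested 24 h and plated at 2 × 10⁵/well, then pretreated with compound 6 h before LPS 10 ng/mL. Supernatant mIL-6 was measured by ELISA after 18 h; means ± SE of ≥3 independent measurements, ANOVA.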

[2] = target: T1, Oxysterols receptor LXR-beta (Homo sapiens, UniProt P55055); test: Transactivational agonist activity at human LXRbeta transfected in HEK293 cells expressing CMX-Gal4N assessed as luciferase activity after 16 hrs by reporter gene assay relative to N-(4-(1,1,1,3,3,3-hexafluoro-2-hydroxypropan-2-yl)phenyl)-N-methylbenzamide; assay type: cell-based; conditions: read-out: Efficacy
T1 sequence (P55055 whole entry): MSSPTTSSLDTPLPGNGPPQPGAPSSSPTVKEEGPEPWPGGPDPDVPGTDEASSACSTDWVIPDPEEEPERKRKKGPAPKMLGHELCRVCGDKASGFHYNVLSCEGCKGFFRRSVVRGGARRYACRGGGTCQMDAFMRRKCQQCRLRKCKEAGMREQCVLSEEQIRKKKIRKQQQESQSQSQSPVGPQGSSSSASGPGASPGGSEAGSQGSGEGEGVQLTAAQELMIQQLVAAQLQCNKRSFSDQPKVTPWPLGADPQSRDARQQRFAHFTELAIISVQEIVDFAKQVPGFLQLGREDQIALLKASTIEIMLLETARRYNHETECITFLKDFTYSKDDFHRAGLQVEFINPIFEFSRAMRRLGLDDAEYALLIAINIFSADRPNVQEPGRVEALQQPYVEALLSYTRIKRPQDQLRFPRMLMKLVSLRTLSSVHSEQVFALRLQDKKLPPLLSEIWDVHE

[3] = target: T2, Oxysterols receptor LXR-alpha (Homo sapiens, UniProt Q13133); test: Transactivational agonist activity at human LXRalpha transfected in HEK293 cells expressing CMX-Gal4N assessed as luciferase activity after 16 hrs by reporter gene assay relative to N-(4-(1,1,1,3,3,3-hexafluoro-2-hydroxypropan-2-yl)phenyl)-N-methylbenzamide; assay type: cell-based; conditions: read-out: Efficacy
T2 sequence (Q13133 whole entry): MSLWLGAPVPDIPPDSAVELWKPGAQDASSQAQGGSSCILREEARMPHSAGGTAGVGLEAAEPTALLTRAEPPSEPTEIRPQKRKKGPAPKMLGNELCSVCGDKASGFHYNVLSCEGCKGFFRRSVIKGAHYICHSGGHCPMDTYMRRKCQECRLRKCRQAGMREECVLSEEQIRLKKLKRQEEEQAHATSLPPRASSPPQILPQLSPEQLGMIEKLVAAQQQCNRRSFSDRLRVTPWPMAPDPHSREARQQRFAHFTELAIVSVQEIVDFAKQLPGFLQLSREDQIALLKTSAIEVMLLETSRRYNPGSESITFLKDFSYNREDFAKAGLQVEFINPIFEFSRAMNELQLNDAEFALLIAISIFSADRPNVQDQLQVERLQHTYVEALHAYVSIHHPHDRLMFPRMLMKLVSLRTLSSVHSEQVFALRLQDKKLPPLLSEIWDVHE

[4] = target: T3, Liver X receptor (Homo sapiens, UniProt Q13133+P55055); test: Transrepressional activity at LXR in human TPA-activated THP1 cells assessed as inhibition of LPS-induced IL6 production incubated for 6 hrs prior to LPS-challenge measured after 18 hrs by ELISA; assay type: cell-based; conditions: thp-1
T3 sequence (Q13133 whole entry): T2 sequence (Q13133 whole entry)
T3 sequence (P55055 whole entry): T1 sequence (P55055 whole entry)

[5] = test system: Peritoneal macrophage cell; test: Inhibition of LPS-induced IL-1beta mRNA expression in LXRalpha-deficient C57BL/6J mouse peritoneal macrophages at 10 uM incubated for 6 hrs prior to LPS-challenge measured after 18 hrs by RT-PCR analysis; assay type: functional, cell-based
Summary of the method: (§2)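 Thioglycollate-elicited peritoneal macrophages (wild-type C57BL/6J or LXRα-null, 8–10 weeks) were plated at 4 × 10⁶/well and pretreated with compound 6 h before LPS 100 ng/mL. Cells were harvested after 18 h. il-6 and il-1β mRNA were measured by real-time quantitative PCR, normalized to GAPDH.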

[6] = test system: Peritoneal macrophage cell; test: Inhibition of LPS-induced IL-6 mRNA expression in LXRalpha-deficient C57BL/6J mouse peritoneal macrophages at 10 uM incubated for 6 hrs prior to LPS-challenge measured after 18 hrs by RT-PCR analysis; assay type: functional, cell-based; summary of the method: as §2
[7] = Induction of LPS-induced IL-6 production in LXRalpha,LXRbeta-deficient C57BL/6J mouse peritoneal macrophages at 10 uM incubated for 6 hrs prior to LPS-induction measured after 18 hrs by ELISA; assay type: cell-based; conditions: peritoneal macrophage cell; summary of the method: as §1
[8] = test system: Peritoneal macrophage cell; test: Inhibition of LPS-induced IL-6 production in LXRalpha,LXRbeta-deficient C57BL/6J mouse peritoneal macrophages at 10 uM incubated for 6 hrs prior to LPS-challenge measured after 18 hrs by ELISA; assay type: functional, cell-based; summary of the method: as §1
[9] = Transrepressional activity at LXR in C57BL/6J mouse peritoneal macrophages assessed as inhibition of LPS-induced IL-1beta mRNA expression at 10 uM incubated for 6 hr prior to LPS-challenge measured after 18 hrs by RT-PCR analysis; summary of the method: as §2
[10] = Transrepressional activity at LXR in C57BL/6J mouse peritoneal macrophages assessed as inhibition of LPS-induced IL-6 mRNA expression at 10 uM incubated for 6 hr prior to LPS-challenge measured after 18 hrs by RT-PCR analysis; summary of the method: as §2
[11] = target: T1, Oxysterols receptor LXR-beta; test: Transactivational agonist activity at human LXRbeta transfected in HEK293 cells expressing CMX-Gal4N assessed as luciferase activity after 16 hrs by reporter gene assay; assay type: cell-based
Summary of the method: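 Gal4-hLXRα or Gal4-hLXRβ chimera (15 ng) cotransfected with tk-MH100×4-luc reporter (50 ng) and CMX-β-gal (10 ng) into HEK293 cells by calcium phosphate. Luciferase was normalized to β-gal, in triplicate.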

[12] = target: T2, Oxysterols receptor LXR-alpha; test: Transactivational agonist activity at human LXRalpha transfected in HEK293 cells expressing CMX-Gal4N assessed as luciferase activity after 16 hrs by reporter gene assay; assay type: cell-based

SMILES	Activity [1]	Emax [2] [%]	Emax [3] [%]	IC50 [4] [µM]	inhibition [5]	inhibition [6]	Activity [7]	inhibition [8]	inhibition [9]	inhibition [10]	EC50 [11] [nM]	EC50 [12] [nM]
O=S(=O)(c1ccccc1)N(CC(F)(F)F)c1ccc(C(O)(C(F)(F)F)C(F)(F)F)cc1 [T091317]	Toxic	118	124	–	–	–	–	–	–	–	–	–
C=C1c2ccccc2C(=O)N(C)c2ccc(C(O)(C(F)(F)F)C(F)(F)F)cc21	–	73	45	5.8	inactive	inactive	Toxic	inactive	Active	Active	770	1700
